Reference: publication PMC8724909 (Molecular Systems Design & Engineering, 2021)

Columns and labels:
[1] = tested on: Galleria mellonella larvae; experiment: Toxicity in Galleria mellonella larvae; type: in vivo; conditions: uninfected larvae injected with 10, 25, 50, 100 and 200 mg per body weight kg
Outline: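 Age- and weight-defined larvae, stored at 15 °C without food, were used uninfected. Groups of 10 larvae received hemocoel injections of test compound or nalidixic acid at 10, 25, 50, 100 and 200 mg/kg body weight, given with a 10 μl syringe.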

[2] = tested on: E. coli CFT073 nalidixic acid resistant line; experiment: Galleria mellonella infection model, survival; type: in vivo; conditions: nalidixic acid at 50 mg per body weight kg; 48 h
Outline: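 Nalidixic acid-resistant strain was grown overnight in Mueller-Hinton II broth and washed twice in PBS. Larvae got 10^7 CFU in 10 μl PBS into the hemocoel via the first left proleg, then treatment via the second right proleg. Monotherapy doses were 10–100 mg/kg. Controls were PBS-only and untreated infected larvae. Larvae were kept at 37 °C for 48 h, with survival scored every 6 h.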

## CCn1cc(C(=O)O)c(=O)c2ccc(C)nc21 [Nalidixic acid, nalidixic acid]
[1]
  toxicity in larvae: no toxicity
[2]
  improvement of survival of infected larvae, monotherapy: approximately 25%
